From ChEMBL document CHEMBL6092128, “2-Aryl-1-hydroxyimidazoles possessing antiviral activity against a wide range of orthopoxviruses, including the variola virus” (RSC Med Chem, 2024)

Tests used:
[1] = test system: Vaccinia virus; experiment: Antiviral activity against Vaccinia virus Copenhagen infected in African green monkey Vero cells assessed as inhibition of virus-induced cytotoxicity incubated for 4 days by neutral red dye uptake based spectrophotometric analysis; format: functional, organism-based, Orthopoxvirus vaccinia
[2] = Selectivity index, ratio of CC50 for cytotoxicity against African green monkey Vero cells to IC50 for antiviral activity against Vaccinia virus Copenhagen infected in African green monkey Vero cells; format: toxicity, cell-based; conditions: read-out: Ratio CC50/IC50
[3] = Cytotoxicity against African green monkey Vero cells assessed as cell destruction incubated for 4 days by neutral red dye uptake based spectrophotometric analysis; format: toxicity; conditions: chlorocebus sabaeus, time 4 day
Summary of the method: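 Uninfected confluent Vero monolayers in DMEM with 2% FBS were exposed to 3-fold compound dilutions, final 300 to 0.14 μg mL−1 (some from 600), in triplicate rows for 4 days at 37 °C. Viable cells were measured by neutral red uptake (1.5 h), acid phosphate/ethanol extraction and OD 490 nm. CC50 was taken from semilog concentration–OD curves and recalculated to μM.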

[4] = Selectivity index, ratio of CC50 for cytotoxicity against African green monkey Vero cells to IC50 for antiviral activity against Ectromelia virus K-1 infected in African green monkey Vero cells; format: toxicity, cell-based; conditions: read-out: Ratio CC50/IC50
[5] = Selectivity index, ratio of CC50 for cytotoxicity against African green monkey Vero cells to IC50 for antiviral activity against Cowpox virus Grishak infected in African green monkey Vero cells; format: toxicity, cell-based; conditions: read-out: Ratio CC50/IC50
[6] = Selectivity index, ratio of CC50 for cytotoxicity against African green monkey Vero cells to IC50 for antiviral activity against Variola virus India3a infected in African green monkey Vero cells; format: toxicity, cell-based; conditions: read-out: Ratio CC50/IC50
[7] = test system: Cowpox virus; experiment: Antiviral activity against Cowpox virus Grishak infected in African green monkey Vero cells assessed as inhibition of virus-induced cytotoxicity incubated for 4 days by neutral red dye uptake based spectrophotometric analysis; format: functional, organism-based; conditions: 96 h
[8] = test system: Variola virus; experiment: Antiviral activity against Variola virus India3a infected in African green monkey Vero cells assessed as inhibition of virus-induced cytotoxicity incubated for 4 days by neutral red dye uptake based spectrophotometric analysis; format: functional, organism-based; conditions: 96 h
[9] = test system: Ectromelia virus; experiment: Antiviral activity against Ectromelia virus K-1 infected in African green monkey Vero cells assessed as inhibition of virus-induced cytotoxicity incubated for 4 days by neutral red dye uptake based spectrophotometric analysis; format: functional, organism-based; conditions: K-1, Vero, 96 h
[10] = Orthopoxvirus vaccinia, Copenhagen, Vero, 96 h, read-out: IC50

Compound `COc1ccc(-c2nc(C)c(C(C)=O)n2O)cc1` has an IC50 [1, 10] of 17.9 µM, a selectivity ratio [2] of 34 and a CC50 at 96 h [3] of 614 µM.
Work on `O=C(NNC(=O)C1C2C=CC(C3CC23)C1C(=O)O)c1ccc(C(F)(F)F)cc1` (stereo unspecified) yielded an IC50 [1, 10] of 0.008 µM, a selectivity ratio [4] of 149000 and a selectivity ratio [5] of 133000. The selectivity ratio [6] was 149000, the IC50 [7] was 0.009 µM and the selectivity ratio [2] was 149000. The IC50 [8] was 0.008 µM and the IC50 [9] was 0.008 µM.
In the case of `COn1c(-c2ccc([N+](=O)[O-])cc2)nc2c1C(=O)CC(C)(C)C2`, the IC50 [1, 10] is reported as 3.96 µM, the selectivity ratio [4] is reported as 92 and the selectivity ratio [5] is reported as 65. It also gave a selectivity ratio [6] of 291, an IC50 [7] of 17.9 µM and a selectivity ratio [2] of 291. The IC50 [8] was 3.96 µM, the IC50 [9] was 12.5 µM and the CC50 at 96 h [3] was 1150 µM.
For `Cc1ccc(C)c(COn2c(-c3ccc([N+](=O)[O-])cc3)nc3c2C(=O)CC(C)(C)C3)c1`, the IC50 [1, 10] was 1.34 µM, the selectivity ratio [4] was less than 8 and the selectivity ratio [5] was less than 8. For the same compound, the IC50 [7] was 32.3 µM, the selectivity ratio [2] was 79 and the IC50 [9] was 14.4 µM. It also gave a CC50 at 96 h [3] of 105 µM.
`COn1c(-c2ccc(N(C)C)cc2)nc(C)c1C(C)=O` showed an IC50 [1, 10] of 62.1 µM, a selectivity ratio [2] of less than 8 and a CC50 at 96 h [3] of 197 µM.
Compound `CC1(C)CC(=O)c2c(n(Cc3ccccc3)c(-c3ccc([N+](=O)[O-])cc3)[n+]2[O-])C1` has an IC50 [1, 10] of 27.7 µM, a selectivity ratio [2] of 13 and a CC50 at 96 h [3] of 359 µM.
With `CC1(C)CC(=O)c2c(nc(-c3ccc(C#N)cc3)n2O)C1` the IC50 [1, 10] was 0.498 µM, the selectivity ratio [4] was 70 and the selectivity ratio [5] was 10. The selectivity ratio [6] was 120, the IC50 [7] was 17.1 µM and the selectivity ratio [2] was 351. For the same compound, the IC50 [8] was 1.45 µM, the IC50 [9] was 2.49 µM and the CC50 at 96 h [3] was 175 µM.
`COn1c(-c2ccc(C#N)cc2)nc(C)c1C(C)=O` gave an IC50 [1, 10] of 228 µM, a selectivity ratio [2] of less than 8 and a CC50 at 96 h [3] of 1060 µM.
With `CC(=O)c1c(C)n(C)c(-c2ccc(C#N)cc2)[n+]1[O-]` the IC50 ([1]; vero) was “Not_active” and the CC50 at 96 h [3] was 1510 µM.
Compound `CC1(C)CC(=O)c2c(nc(-c3ccc([N+](=O)[O-])cc3)n2OCc2ccc(Cl)c(Cl)c2)C1` has an IC50 [1, 10] of 0.61 µM, a selectivity ratio [4] of 60 and a selectivity ratio [5] of 15. It also gave an IC50 [7] of 7.04 µM, a selectivity ratio [2] of 178 and an IC50 [9] of 1.8 µM. For the same compound, the CC50 at 96 h [3] was 109 µM.
In the case of `COn1c(-c2ccc(C#N)cc2)nc2c1C(=O)CC(C)(C)C2`, the IC50 [1, 10] is reported as 28.5 µM, the selectivity ratio [2] is reported as 27 and the CC50 at 96 h [3] is reported as 757 µM.
`CC1(C)CC(=O)c2c(nc(-c3ccc([N+](=O)[O-])cc3)n2OCc2ccccc2Br)C1` showed an IC50 [1, 10] of 2.91 µM, a selectivity ratio [4] of less than 8 and a selectivity ratio [5] of less than 8. It also gave an IC50 [7] of 29.1 µM, a selectivity ratio [2] of 34 and an IC50 [9] of 28.7 µM. The CC50 at 96 h [3] was 100 µM.
With `CC1(C)CC(=O)c2c(nc(-c3ccc([N+](=O)[O-])cc3)n2OCc2c(F)cccc2F)C1` the IC50 [1, 10] was 1.22 µM, the selectivity ratio [4] was 12 and the selectivity ratio [5] was less than 8. For the same compound, the IC50 [7] was 7.39 µM, the selectivity ratio [2] was 43 and the IC50 [9] was 4.49 µM. The CC50 at 96 h [3] was 51.7 µM.
In the case of `CC(=O)c1c(C)nc(-c2ccc(C#N)cc2)n1O`, the IC50 [1, 10] is reported as 1.12 µM, the selectivity ratio [2] is reported as 76 and the CC50 at 96 h [3] is reported as 84.6 µM.
For `CC1(C)CC(=O)c2c(nc(-c3ccc(C(F)(F)F)cc3)n2O)C1`, the IC50 [1, 10] was 0.154 µM, the selectivity ratio [4] was 94 and the selectivity ratio [5] was 19. The selectivity ratio [6] was 257, the IC50 [7] was 2.41 µM and the selectivity ratio [2] was 300. It also gave an IC50 [8] of 0.18 µM, an IC50 [9] of 0.49 µM and a CC50 at 96 h [3] of 46.2 µM.
Work on `CC(=O)c1c(C)nc(-c2ccc(C(F)(F)F)cc2)n1O` yielded an IC50 [1, 10] of 0.07 µM, a selectivity ratio [2] of 55 and a CC50 at 96 h [3] of 3.87 µM.
`CC1(C)CC(=O)c2c(nc(-c3ccc([N+](=O)[O-])cc3)n2O)C1` gave an IC50 [1, 10] of 0.133 µM, a selectivity ratio [4] of 358 and a selectivity ratio [5] of 123. The selectivity ratio [6] was 373, the IC50 [7] was 1.16 µM and the selectivity ratio [2] was 1070. The IC50 [8] was 0.38 µM, the IC50 [9] was 0.39 µM and the CC50 at 96 h [3] was 142 µM.
For `COn1c(-c2ccc(C(F)(F)F)cc2)nc(C)c1C(C)=O`, the IC50 [1, 10] was 5.9 µM, the selectivity ratio [2] was 30 and the CC50 at 96 h [3] was 176 µM.
`CC(=O)c1c(C)nc(-c2ccc([N+](=O)[O-])cc2)n1O` gave an IC50 [1, 10] of 0.651 µM, a selectivity ratio [4] of 22 and a selectivity ratio [5] of less than 8. The IC50 [7] was 5.9 µM, the selectivity ratio [2] was 44 and the IC50 [9] was 1.3 µM. For the same compound, the CC50 at 96 h [3] was 28.3 µM.
Work on `Cn1c2c([n+]([O-])c1-c1ccc([N+](=O)[O-])cc1)C(=O)CC(C)(C)C2` yielded an IC50 [1, 10] of 183 µM, a selectivity ratio [2] of 13 and a CC50 at 96 h [3] of 2440 µM.
In the case of `CC1(C)CC(=O)c2c(nc(-c3ccc([N+](=O)[O-])cc3)n2OCc2ccccc2)C1`, the IC50 [1, 10] is reported as 6.39 µM, the selectivity ratio [4] is reported as 38 and the selectivity ratio [5] is reported as 15. For the same compound, the IC50 [7] was 78.2 µM, the selectivity ratio [2] was 182 and the IC50 [9] was 30.9 µM. The CC50 at 96 h [3] was 1160 µM.
With `CC(=O)c1c(C)n(C)c(-c2ccc([N+](=O)[O-])cc2)[n+]1[O-]` the IC50 ([1]; vero) was “Not_active” and the CC50 at 96 h [3] was 2980 µM.
For `CC(=O)c1c(C)nc(-c2ccc(N(C)C)cc2)n1O`, the IC50 [1, 10] was 12.9 µM, the selectivity ratio [2] was 23 and the CC50 at 96 h [3] was 299 µM.
`COn1c(-c2ccc([N+](=O)[O-])cc2)nc(C)c1C(C)=O` showed an IC50 [1, 10] of 4.76 µM, a selectivity ratio [4] of 32 and a selectivity ratio [5] of 20. The IC50 [7] was 22.3 µM, the selectivity ratio [2] was 93 and the IC50 [9] was 13.9 µM. It also gave a CC50 at 96 h [3] of 444 µM.
For `Cn1c2c([n+]([O-])c1-c1ccc(C(F)(F)F)cc1)C(=O)CC(C)(C)C2`, the IC50 [1, 10] was 14.2 µM, the selectivity ratio [2] was 146 and the CC50 at 96 h [3] was 2080 µM.
`COc1ccc(-c2nc(C)c(C(C)=O)n2OC)cc1` gave an IC50 [1, 10] of 207 µM, a selectivity ratio [2] of less than 8 and a CC50 at 96 h [3] of 357 µM.
`Nc1ccn(C[C@@H](CO)OCP(=O)(O)O)c(=O)n1` [CIDOFOVIR ANHYDROUS] showed a selectivity ratio [4] of 28, a selectivity ratio [5] of 23 and a selectivity ratio [6] of 26. For the same compound, the IC50 [7] was 48.2 µM, the selectivity ratio [2] was 34 and the IC50 [8] was 43.1 µM. The IC50 [9] was 39.4 µM and the CC50 at 96 h [3] was 1110 µM.
